Results as given in ChEMBL document CHEMBL1147785, “Novel peptidomimetic cysteine protease inhibitors as potential antimalarial agents” (J Med Chem, 2006).
Activity calls are given as the source filed them. The calls are words filed in the database; no cut-off is given here. Residues, ends and D or L forms follow the SMILES beside them. *: point of attachment. Cbz = O=C(OCc1ccccc1)*

Experiments:
Caspase-6 (Homo sapiens) = molecular target: T1, Caspase-6 (Homo sapiens) (UniProt P55212); test: Inhibition of human recombinant caspase6 upto 50 uM
T1 sequence (whole entry): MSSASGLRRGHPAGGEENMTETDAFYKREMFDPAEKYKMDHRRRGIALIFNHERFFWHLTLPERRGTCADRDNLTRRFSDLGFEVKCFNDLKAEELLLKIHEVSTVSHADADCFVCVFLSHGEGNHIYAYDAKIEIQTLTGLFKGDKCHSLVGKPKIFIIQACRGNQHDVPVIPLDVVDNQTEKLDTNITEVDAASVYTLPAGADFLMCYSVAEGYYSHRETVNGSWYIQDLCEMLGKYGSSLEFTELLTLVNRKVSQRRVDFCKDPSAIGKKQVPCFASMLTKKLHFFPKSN

Falcipain 2B = molecular target: T2, Falcipain 2B (Plasmodium falciparum, UniProt Q3HTL5); test: Inhibition of Plasmodium falciparum recombinant FP2B fused with maltose binding protein
T2 sequence (Q3HTL5 whole entry): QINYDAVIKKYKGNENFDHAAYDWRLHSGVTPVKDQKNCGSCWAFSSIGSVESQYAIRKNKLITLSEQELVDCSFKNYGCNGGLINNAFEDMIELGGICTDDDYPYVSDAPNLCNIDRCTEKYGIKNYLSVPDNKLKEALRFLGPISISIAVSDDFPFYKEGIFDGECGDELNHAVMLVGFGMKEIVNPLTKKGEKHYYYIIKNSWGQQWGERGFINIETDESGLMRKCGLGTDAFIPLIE
Summary of the method: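 Recombinant enzyme expressed in E. coli as a maltose binding protein fusion. Fluorescence assay using the fluorogenic substrate Z-Leu-Arg-AMC, with inhibitor at various concentrations. Hydrolysis rate was compared with DMSO-only negative controls and with positive controls containing a standard papain-family cysteine protease aldehyde inhibitor. Results are given as IC50.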

Caspase-2 (Homo sapiens) = molecular target: T3, Caspase-2 (Homo sapiens) (UniProt P42575); test: Inhibition of human recombinant caspase2 upto 50 uM
T3 sequence (whole entry): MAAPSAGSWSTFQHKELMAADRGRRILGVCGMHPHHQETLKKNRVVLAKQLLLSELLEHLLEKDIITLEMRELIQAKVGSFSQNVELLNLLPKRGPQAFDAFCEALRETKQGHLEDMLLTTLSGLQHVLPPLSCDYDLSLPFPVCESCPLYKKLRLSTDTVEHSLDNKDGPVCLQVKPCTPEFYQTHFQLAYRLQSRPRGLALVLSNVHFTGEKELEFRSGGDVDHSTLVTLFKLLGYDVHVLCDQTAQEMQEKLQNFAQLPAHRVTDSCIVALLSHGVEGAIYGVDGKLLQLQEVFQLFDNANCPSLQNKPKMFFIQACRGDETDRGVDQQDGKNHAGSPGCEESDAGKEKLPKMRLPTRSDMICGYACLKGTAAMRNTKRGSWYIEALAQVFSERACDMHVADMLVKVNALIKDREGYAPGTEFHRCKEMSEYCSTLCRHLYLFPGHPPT

Caspase-4 (Homo sapiens) = molecular target: T4, Caspase-4 (Homo sapiens) (UniProt P49662); test: Inhibition of human recombinant caspase4 upto 50 uM
T4 sequence (whole entry): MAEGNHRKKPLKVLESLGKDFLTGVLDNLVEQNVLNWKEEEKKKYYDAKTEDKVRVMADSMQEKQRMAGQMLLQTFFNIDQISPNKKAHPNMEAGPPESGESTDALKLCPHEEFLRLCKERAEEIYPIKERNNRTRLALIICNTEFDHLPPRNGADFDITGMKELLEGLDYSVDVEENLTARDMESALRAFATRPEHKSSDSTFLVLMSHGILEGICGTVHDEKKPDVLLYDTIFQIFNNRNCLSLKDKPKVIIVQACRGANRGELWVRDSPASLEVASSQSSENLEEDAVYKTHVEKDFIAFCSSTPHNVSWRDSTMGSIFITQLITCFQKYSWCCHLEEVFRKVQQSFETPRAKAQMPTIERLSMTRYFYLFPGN

Caspase-5 (Homo sapiens) = molecular target: T5, Caspase-5 (Homo sapiens) (UniProt P51878); test: Inhibition of human recombinant caspase5 upto 50 uM
T5 sequence (whole entry): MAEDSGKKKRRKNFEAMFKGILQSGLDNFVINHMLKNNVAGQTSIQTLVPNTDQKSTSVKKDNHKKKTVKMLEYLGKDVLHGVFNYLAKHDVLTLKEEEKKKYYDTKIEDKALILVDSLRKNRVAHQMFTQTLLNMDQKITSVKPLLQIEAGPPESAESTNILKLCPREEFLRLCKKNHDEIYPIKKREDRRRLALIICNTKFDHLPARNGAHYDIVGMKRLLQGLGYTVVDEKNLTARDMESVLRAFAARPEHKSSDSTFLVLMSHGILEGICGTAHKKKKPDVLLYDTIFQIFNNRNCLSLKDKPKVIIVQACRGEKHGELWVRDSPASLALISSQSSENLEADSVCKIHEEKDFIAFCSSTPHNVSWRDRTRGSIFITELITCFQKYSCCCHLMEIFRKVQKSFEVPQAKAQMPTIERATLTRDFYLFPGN

Caspase-7 (Homo sapiens) = molecular target: T6, Caspase-7 (Homo sapiens) (UniProt P55210); test: Inhibition of human recombinant caspase7 upto 50 uM
T6 sequence (whole entry): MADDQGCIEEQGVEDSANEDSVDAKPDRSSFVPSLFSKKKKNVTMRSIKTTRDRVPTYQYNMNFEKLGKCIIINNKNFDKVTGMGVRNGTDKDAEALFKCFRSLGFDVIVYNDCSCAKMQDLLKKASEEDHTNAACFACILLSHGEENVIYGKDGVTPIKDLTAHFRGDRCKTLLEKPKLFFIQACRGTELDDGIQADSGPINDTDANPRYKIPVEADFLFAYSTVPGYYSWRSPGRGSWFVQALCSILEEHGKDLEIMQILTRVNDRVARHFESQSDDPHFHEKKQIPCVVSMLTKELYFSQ

Caspase-8 (Homo sapiens) = Caspase-8 (Homo sapiens) (UniProt Q14790); test: Inhibition of human recombinant caspase8 upto 50 uM
Sequence of Caspase-8 (Homo sapiens) (Q14790 217-374 limits assumed): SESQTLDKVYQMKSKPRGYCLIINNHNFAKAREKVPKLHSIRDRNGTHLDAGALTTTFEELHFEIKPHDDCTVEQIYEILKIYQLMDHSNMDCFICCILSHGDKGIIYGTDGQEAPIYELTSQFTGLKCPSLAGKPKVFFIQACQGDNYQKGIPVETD
Sequence of Caspase-8 (Homo sapiens) (Q14790 385-479 limits assumed): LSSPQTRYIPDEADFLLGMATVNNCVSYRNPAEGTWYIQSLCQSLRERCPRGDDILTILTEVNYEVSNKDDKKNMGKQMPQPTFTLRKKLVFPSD

Caspase-9 (Homo sapiens) = molecular target: T7, Caspase-9 (Homo sapiens) (UniProt P55211); test: Inhibition of human recombinant caspase9 upto 50 uM
T7 sequence (whole entry): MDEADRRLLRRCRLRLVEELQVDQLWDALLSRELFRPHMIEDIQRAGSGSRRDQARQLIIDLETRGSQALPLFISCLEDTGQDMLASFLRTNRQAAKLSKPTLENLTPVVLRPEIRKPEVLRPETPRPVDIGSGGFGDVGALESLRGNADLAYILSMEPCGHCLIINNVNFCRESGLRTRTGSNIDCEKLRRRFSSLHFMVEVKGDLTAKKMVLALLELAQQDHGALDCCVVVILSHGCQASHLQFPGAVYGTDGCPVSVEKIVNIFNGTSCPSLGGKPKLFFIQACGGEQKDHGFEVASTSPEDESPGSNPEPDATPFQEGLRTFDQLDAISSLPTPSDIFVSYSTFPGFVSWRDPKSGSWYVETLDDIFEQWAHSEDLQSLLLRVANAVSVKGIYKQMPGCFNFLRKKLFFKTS

SMILES	Activity (Caspase-6 (Homo sapiens))	IC50 (Falcipain 2B) [µM]	Activity (Caspase-2 (Homo sapiens))	Activity (Caspase-4 (Homo sapiens))	Activity (Caspase-5 (Homo sapiens))	Activity (Caspase-7 (Homo sapiens))	Activity (Caspase-8 (Homo sapiens))	Activity (Caspase-9 (Homo sapiens))
O=C(CN1C(=O)[C@@H](COC(=O)Nc2ccc(Cl)cc2)N=C(c2ccccc2)c2ccccc21)N[C@H]1CC(=O)OC1O (stereo partly drawn)	inactive	9.53	inactive	inactive	inactive	inactive	inactive	inactive
CC(C)[C@H](NC(=O)OCc1ccccc1)C(=O)N[C@H](C=O)Cc1ccccc1 (Cbz-Val-Phe-aldehyde)	inactive	5	inactive	inactive	inactive	inactive	inactive	inactive
COc1ccc(NC(=O)OC[C@H]2N=C(c3ccccc3)c3ccccc3N(CC(=O)N[C@H]3CC(=O)OC3O)C2=O)cc1 (stereo partly drawn)	inactive	14	inactive	inactive	inactive	inactive	inactive	inactive
O=C(CN1C(=O)[C@H](COC(=O)Nc2ccc(Cl)cc2C(F)(F)F)N=C(c2ccccc2)c2ccccc21)N[C@H]1CC(=O)OC1O (stereo partly drawn)	inactive	19.3	inactive	inactive	inactive	inactive	inactive	inactive
O=C(CN1C(=O)[C@@H](COC(=O)Nc2ccc(F)cc2)N=C(c2ccccc2)c2ccccc21)N[C@H]1CC(=O)OC1O (stereo partly drawn)	inactive	12	inactive	inactive	inactive	inactive	inactive	inactive
O=C(CN1C(=O)[C@@H](COC(=O)Nc2cccc3ccccc23)N=C(c2ccccc2)c2ccccc21)N[C@H]1CC(=O)OC1O (stereo partly drawn)	inactive	17.9	inactive	inactive	inactive	inactive	inactive	inactive
Cc1cc(Cl)ccc1NC(=O)OC[C@H]1N=C(c2ccccc2)c2ccccc2N(CC(=O)N[C@H]2CC(=O)OC2O)C1=O (stereo partly drawn)	inactive	11.2	inactive	inactive	inactive	inactive	inactive	inactive
O=C(CN1C(=O)[C@@H](COC(=O)Nc2ccc(Cl)cc2C(F)(F)F)N=C(c2ccccc2)c2ccccc21)N[C@H]1CC(=O)OC1O (stereo partly drawn)	inactive	25.9	inactive	inactive	inactive	inactive	inactive	inactive
O=C(CN1C(=O)[C@@H](COC(=O)Nc2ccc(F)cc2F)N=C(c2ccccc2)c2ccccc21)N[C@H]1CC(=O)OC1O (stereo partly drawn)	inactive	14.7	inactive	inactive	inactive	inactive	inactive	inactive
O=C(CN1C(=O)[C@@H](COC(=O)Nc2c(F)cc(F)cc2Br)N=C(c2ccccc2)c2ccccc21)N[C@H]1CC(=O)OC1O (stereo partly drawn)	inactive	21.4	inactive	inactive	inactive	inactive	inactive	inactive
O=C(CN1C(=O)[C@@H](COC(=O)Nc2ccccc2)N=C(c2ccccc2)c2ccccc21)N[C@H]1CC(=O)OC1O (stereo partly drawn)	inactive	19.8	inactive	inactive	inactive	inactive	inactive	inactive
